pKd: −log10 of the molar value. Where “and” joins values, the source holds several entries; their conditions need not be identical. Equal values may be shown once. Read-outs that look alike come from different tables or passages of the source.
Key:
[1] = test system: Fe(II) Vc H-NOX; test: Stopped-flow kinetics and affinity of gaseous ligand binding to Fe; parameters: species or system Vibrio cholerae; settings: for koff / pKd: Fe(II) Vc H-NOX, NO: 6c complex; for koff: displacement method; for pKd: calculated from kon and koff; for koff of 5c Vc H-NOX-NO complex, fast phase / koff of 5c Vc H-NOX-NO complex, slow phase: displacement with CO/dithionite
[2] = target: sGC; settings: 6c complex, ref [5], cited from earlier work
[3] = target: Ferrous Ns H-NOX; settings: ref [5], cited from earlier work
[4] = target: Fe(III) Vc H-NOX (Vibrio cholerae, UniProt Q9KLM3); test: biochemical; format: binding
[5] = test system: Fe(II) Vc H-NOX; test: Autoxidation of Fe; format: biochemical, Vibrio cholerae
Procedure, shortened: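 Recombinant Vc H-NOX was expressed in E. coli Rosetta 2(DE3)pLysS (heme and δ-aminolevulinic acid supplemented, IPTG, 48 h at 20 °C) and purified on TALON resin. The anaerobic Fe(II) protein was mixed with O2 by stopped-flow in 20 mM HEPES pH 7.3, 50 mM NaCl, 10% glycerol. Spectral changes were followed by diode-array over 65.5 s, and kobs was taken from single-exponential fits under pseudo-first-order conditions.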

[6] = test system: Fe(II) Ns H-NOX; settings: ref [14]; cited from earlier work
[7] = estimated by computer simulation of A420 time courses

For [C-]#[O+] [CO, Carbon monoxide], the koff ([1]; 24 °C) is listed as 0.85 s⁻¹, the pKd [1] is listed as 6.11 and the pKd ([2]; read-out: affinity of CO for sGC (KD)) is listed as 3.59. The pKd ([3]; read-out: KD(CO) of ferrous Ns H-NOX) was 5.85.

Compound c1c[nH]cn1 [Im, imidazole] has a pKd [4] of 2.38.

For O=O [O2], the “second order reaction rate constant (slope of kobs versus [O2])” value ([5]; 3 μM Fe(II) Vc H-NOX, 100-600 μM O2, 24 °C, A429) is given as 4.8 M⁻¹ s⁻¹, the “autoxidation rate of Fe(II) Vc H-NOX to ferric state (k4)” value ([5]; k4 = slope × KD(O2)) is given as 0.06 s^−1 and ~ 0.06 s^−1 and the “autoxidation rate of Fe(II) Ns H-NOX” value [6] is given as ~ 0.05 hr^−1 and 0.05 hr^−1. For the same compound, the pKd ([3]; read-out: KD for O2 of Ns H-NOX, measured using a high pressure cell) was 1.89.

With nitric oxide [NO] the koff ([1]; 24 °C) was 0.3 s⁻¹, the pKd [1] was 9.57 and the “k1 (second NO binding to 6c complex)” value [1, 7] was 2.5e+07 M⁻¹ s⁻¹. For the same compound, the “k-1 (dissociation of quaternary complex)” value [1, 7] was 4500 s⁻¹, the “k2 (limiting rate of 5c heme-NO complex formation)” value ([1]; excess NO, hyperbolic fit of kobs versus [NO], 24 °C) was 720 s⁻¹ and the “koff of 5c Vc H-NOX-NO complex, fast phase” value ([1]; excess NO, 29% overall reaction) was 0.01 s⁻¹. The “koff of 5c Vc H-NOX-NO complex, slow phase” value ([1]; excess NO, 71% overall reaction) was 0.001 s⁻¹, the “overall conversion rate of 6c to 5c Vc H-NOX-NO complex” value ([1]; stoichiometric NO (2.5 μM each), 24 °C, global analysis) was ~ 0.01 s^−1 and the “koff of 5c Vc H-NOX-NO complex, fast phase” value ([1]; stoichiometric NO, 16% overall reaction) was 0.01 s⁻¹. For the same compound, the “koff of 5c Vc H-NOX-NO complex, slow phase” value ([1]; stoichiometric NO, 84% overall reaction) was 0.001 s⁻¹, the “k-2 (re-association of NO with 5c Vc H-NOX)” value ([1]; y-intercept of kobs versus low [NO]) was 1.9 s⁻¹ and the pKd ([2]; read-out: affinity of NO for sGC (KD)) was 7.27. The pKd ([3]; read-out: KD(NO) of ferrous Ns H-NOX) was 9.77.

— PMC3999706 (Biochemistry, 2013)
